ChEMBL document CHEMBL1153096, “Properly substituted 1,4-dioxane nucleus favours the selective M3 muscarinic receptor activation” (Bioorg Med Chem, 2009)
Active and inactive are the calls of the source. The rule behind the calls is not given here.

What was measured:
[1] = biological target: Muscarinic acetylcholine receptor M3 (Homo sapiens, UniProt P20309); assay: Displacement of [3H]NMS from human muscarinic M3 receptor expressed in CHO cells by microplate scintillation counting; assay type: cell-based
Sequence of Muscarinic acetylcholine receptor M3 (P20309 whole entry): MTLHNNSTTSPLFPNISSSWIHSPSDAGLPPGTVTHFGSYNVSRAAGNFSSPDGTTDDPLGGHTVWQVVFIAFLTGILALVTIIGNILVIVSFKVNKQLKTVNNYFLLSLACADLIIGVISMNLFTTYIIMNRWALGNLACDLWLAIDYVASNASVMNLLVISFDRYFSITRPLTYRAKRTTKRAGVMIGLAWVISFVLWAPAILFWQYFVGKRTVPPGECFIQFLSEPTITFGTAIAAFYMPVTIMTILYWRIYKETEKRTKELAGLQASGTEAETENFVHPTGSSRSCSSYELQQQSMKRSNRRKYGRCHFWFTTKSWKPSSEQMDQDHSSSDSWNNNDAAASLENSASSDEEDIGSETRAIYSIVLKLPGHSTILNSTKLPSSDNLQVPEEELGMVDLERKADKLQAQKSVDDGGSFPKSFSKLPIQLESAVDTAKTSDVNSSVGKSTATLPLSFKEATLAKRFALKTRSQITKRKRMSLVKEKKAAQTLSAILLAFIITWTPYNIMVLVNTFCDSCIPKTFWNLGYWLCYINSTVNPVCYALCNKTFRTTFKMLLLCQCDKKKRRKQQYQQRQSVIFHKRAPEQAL

Oryctolagus cuniculus [2] = species on record: Oryctolagus cuniculus; assay: Antagonist activity at muscarinic M1 receptor in New Zealand White rabbit vas deferens assessed as effect on muscle contraction up to 30 uM; assay type: functional, tissue-based
[3] = biological target: T1, Muscarinic acetylcholine receptor M5 (Homo sapiens, UniProt P08912); assay: Displacement of [3H]NMS from human muscarinic M5 receptor expressed in CHO cells by microplate scintillation counting; assay type: cell-based
T1 sequence (P08912 whole entry): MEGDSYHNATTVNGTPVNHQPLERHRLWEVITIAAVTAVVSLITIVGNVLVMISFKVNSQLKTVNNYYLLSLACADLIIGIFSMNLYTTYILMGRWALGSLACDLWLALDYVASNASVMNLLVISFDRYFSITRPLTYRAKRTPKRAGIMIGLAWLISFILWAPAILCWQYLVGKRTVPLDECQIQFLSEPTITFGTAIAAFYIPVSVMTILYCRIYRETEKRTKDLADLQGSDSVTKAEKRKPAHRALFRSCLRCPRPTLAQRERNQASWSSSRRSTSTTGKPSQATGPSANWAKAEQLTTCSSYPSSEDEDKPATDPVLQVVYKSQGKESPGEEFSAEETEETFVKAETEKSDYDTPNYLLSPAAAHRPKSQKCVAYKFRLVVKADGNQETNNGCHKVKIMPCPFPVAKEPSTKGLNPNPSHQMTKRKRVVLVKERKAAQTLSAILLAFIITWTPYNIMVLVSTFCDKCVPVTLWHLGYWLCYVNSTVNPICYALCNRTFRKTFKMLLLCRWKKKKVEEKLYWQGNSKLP

[4] = biological target: Muscarinic acetylcholine receptor M3 (Cavia porcellus) (UniProt Q8VH26); assay: Agonist activity at muscarinic M3 receptor in guinea pig ileum assessed as inhibition of electrically-stimulated muscle contraction; assay type: functional, tissue-based
Sequence of Muscarinic acetylcholine receptor M3 (Cavia porcellus) (Q8VH26 1-587): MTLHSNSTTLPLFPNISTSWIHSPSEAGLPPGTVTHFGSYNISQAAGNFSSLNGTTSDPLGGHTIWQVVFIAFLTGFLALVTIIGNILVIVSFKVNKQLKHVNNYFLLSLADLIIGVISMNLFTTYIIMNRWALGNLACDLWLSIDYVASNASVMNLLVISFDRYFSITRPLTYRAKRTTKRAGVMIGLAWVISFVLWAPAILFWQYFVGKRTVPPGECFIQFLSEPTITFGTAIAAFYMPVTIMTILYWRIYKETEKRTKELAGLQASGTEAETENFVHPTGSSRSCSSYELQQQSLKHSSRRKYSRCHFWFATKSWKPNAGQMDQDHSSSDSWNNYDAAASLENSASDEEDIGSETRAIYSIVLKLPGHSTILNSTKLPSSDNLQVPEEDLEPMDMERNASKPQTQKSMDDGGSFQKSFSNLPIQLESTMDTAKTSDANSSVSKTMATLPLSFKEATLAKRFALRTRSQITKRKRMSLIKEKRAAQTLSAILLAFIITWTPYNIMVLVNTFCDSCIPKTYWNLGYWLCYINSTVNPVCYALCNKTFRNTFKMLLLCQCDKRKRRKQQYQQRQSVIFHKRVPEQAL
In short: (§1)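 Male guinea pig (250-350 g, fasted 24 h) ileal segments 2-3 cm, 1.0 g tension, 37 °C, Krebs-Henseleit with carbogen; 45 min equilibration, isometric contractions. Cumulative agonist concentration-response curves; pD2 by linear regression; intrinsic activity relative to bethanechol maximum; means ± SEM of four to six experiments.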

Cavia porcellus [5] = species on record: Cavia porcellus; assay: Antagonist activity at muscarinic M4 receptor in guinea pig lung assessed as effect on muscle contraction up to 10 uM; assay type: functional
[6] = biological target: T2, Muscarinic acetylcholine receptor M1 (Homo sapiens, UniProt P11229); assay: Displacement of [3H]NMS from human muscarinic M1 receptor expressed in CHO cells by microplate scintillation counting; assay type: cell-based
T2 sequence (P11229 whole entry): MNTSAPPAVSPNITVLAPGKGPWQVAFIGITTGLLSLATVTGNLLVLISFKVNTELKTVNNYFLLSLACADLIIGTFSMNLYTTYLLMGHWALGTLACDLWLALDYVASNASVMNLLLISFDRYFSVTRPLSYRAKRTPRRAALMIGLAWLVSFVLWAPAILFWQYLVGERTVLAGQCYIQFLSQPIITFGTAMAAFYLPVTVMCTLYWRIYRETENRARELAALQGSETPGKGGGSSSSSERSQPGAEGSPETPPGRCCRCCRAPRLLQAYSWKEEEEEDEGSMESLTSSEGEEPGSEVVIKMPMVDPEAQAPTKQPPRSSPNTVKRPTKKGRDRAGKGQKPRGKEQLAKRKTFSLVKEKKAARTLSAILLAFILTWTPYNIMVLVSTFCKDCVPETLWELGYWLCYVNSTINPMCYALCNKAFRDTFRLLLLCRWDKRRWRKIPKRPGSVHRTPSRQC

Oryctolagus cuniculus [7] = species on record: Oryctolagus cuniculus; assay: (§2) Agonist activity at muscarinic M1 receptor in New Zealand White rabbit vas deferens assessed as inhibition of electrically-stimulated muscle contraction; assay type: functional
In short: (§3)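 Prostatic portion of male-free-listed New Zealand white rabbit (3.0-3.5 kg, fasted 24 h) vas deferens in modified Krebs, 31 °C, 95% O2-5% CO2; 45 min stabilisation, field stimulation 2 Hz, 5 ms, 5 V; isometric recording. Cumulative concentration-response curves; pD2 by linear regression; intrinsic activity as fraction of McN-A-343 maximum; means ± SEM of four to six experiments.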

[8] = biological target: T3, Muscarinic acetylcholine receptor M4 (Homo sapiens, UniProt P08173); assay: Displacement of [3H]NMS from human muscarinic M4 receptor expressed in CHO cells by microplate scintillation counting; assay type: cell-based
T3 sequence (P08173 whole entry): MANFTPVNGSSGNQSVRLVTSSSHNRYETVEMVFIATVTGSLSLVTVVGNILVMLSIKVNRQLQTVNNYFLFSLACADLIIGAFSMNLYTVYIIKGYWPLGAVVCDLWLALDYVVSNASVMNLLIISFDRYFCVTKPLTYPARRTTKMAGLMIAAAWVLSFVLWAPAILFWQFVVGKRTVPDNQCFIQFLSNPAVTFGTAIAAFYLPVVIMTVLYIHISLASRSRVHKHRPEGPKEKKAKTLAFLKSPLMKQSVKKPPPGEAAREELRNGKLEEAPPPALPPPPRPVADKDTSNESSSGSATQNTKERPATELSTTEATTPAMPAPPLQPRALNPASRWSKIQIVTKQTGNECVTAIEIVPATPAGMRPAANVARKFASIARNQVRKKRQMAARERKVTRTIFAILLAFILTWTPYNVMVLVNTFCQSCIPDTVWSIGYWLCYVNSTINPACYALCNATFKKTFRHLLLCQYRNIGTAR

[9] = biological target: Muscarinic acetylcholine receptor M3 (Cavia porcellus) (UniProt Q8VH26); assay: Intrinsic activity at muscarinic M3 receptor in guinea pig ileum assessed as inhibition of electrically-stimulated muscle contraction relative to bathanecol; assay type: tissue-based; in short: as §1
[10] = biological target: T4, Muscarinic acetylcholine receptor M2 (Homo sapiens, UniProt P08172); assay: Displacement of [3H]NMS from human muscarinic M2 receptor expressed in CHO cells by microplate scintillation counting; assay type: cell-based
T4 sequence (P08172 whole entry): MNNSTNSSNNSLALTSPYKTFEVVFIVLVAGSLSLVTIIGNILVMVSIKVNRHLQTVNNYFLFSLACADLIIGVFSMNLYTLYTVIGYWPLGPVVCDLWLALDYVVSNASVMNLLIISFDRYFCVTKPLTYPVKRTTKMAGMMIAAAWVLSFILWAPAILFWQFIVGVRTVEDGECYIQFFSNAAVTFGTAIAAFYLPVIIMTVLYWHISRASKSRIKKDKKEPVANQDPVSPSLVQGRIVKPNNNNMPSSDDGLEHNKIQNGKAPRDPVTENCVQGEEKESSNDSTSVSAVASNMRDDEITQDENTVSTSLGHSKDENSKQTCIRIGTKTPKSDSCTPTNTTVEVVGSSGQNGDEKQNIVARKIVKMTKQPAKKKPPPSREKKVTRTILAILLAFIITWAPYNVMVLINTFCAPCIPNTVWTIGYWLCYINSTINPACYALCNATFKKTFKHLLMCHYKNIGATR

[11] = Agonist activity at muscarinic M2 receptor in guinea pig atrium assessed as inhibition of electrically-stimulated muscle contraction; assay type: functional, Cavia porcellus, Cardiac atrium
Cavia porcellus [12] = species on record: Cavia porcellus; assay: Intrinsic activity at muscarinic M2 receptor in guinea pig atrium assessed as inhibition of electrically-stimulated muscle contraction relative to bathanecol; assay type: tissue-based; conditions: Cardiac atrium
Cavia porcellus [13] = species on record: Cavia porcellus; assay: Antagonist activity at muscarinic M2 receptor in guinea pig atrium assessed as effect on muscle contraction up to 10 uM; assay type: functional, tissue-based; conditions: Cardiac atrium
Cavia porcellus [14] = species on record: Cavia porcellus; assay: Intrinsic activity at muscarinic M4 receptor in guinea pig lung assessed as inhibition of electrically-stimulated muscle contraction relative to bathanecol
In short: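 Male guinea pig peripheral lung strips (15 × 2 × 2 mm) from lower lobe, 0.3 g resting tension, 37 °C, Krebs-Henseleit with carbogen; 45 min equilibration, isometric contractions. Cumulative agonist concentration-response curves; pD2 by linear regression; intrinsic activity relative to bethanechol maximum; means ± SEM of four to six experiments.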

[15] = Agonist activity at muscarinic M4 receptor in guinea pig lung assessed as inhibition of electrically-stimulated muscle contraction; assay type: functional, Cavia porcellus
Oryctolagus cuniculus [16] = species on record: Oryctolagus cuniculus; conditions: New Zealand White, Vas deferens
[17] = biological target: Muscarinic acetylcholine receptor M3 (Cavia porcellus) (UniProt Q8VH26); conditions: Ileum
Cavia porcellus [18] = species on record: Cavia porcellus; conditions: Cardiac atrium
[19] = as §2; assay type: functional, Oryctolagus cuniculus; in short: as §3
Oryctolagus cuniculus [20] = species on record: Oryctolagus cuniculus; assay: Intrinsic activity at muscarinic M1 receptor in New Zealand White rabbit vas deferens assessed as inhibition of electrically-stimulated muscle contraction relative to McN-A-343; assay type: tissue-based; in short: as §3
Cavia porcellus [21] = species on record: Cavia porcellus; assay: Selectivity ratio of pD2 for guinea pig muscarinic M3 receptor to pD2 for guinea pig muscarinic M2 receptor
Cavia porcellus [22] = species on record: Cavia porcellus; assay: Selectivity ratio of pD2 for guinea pig muscarinic M4 receptor to pD2 for guinea pig muscarinic M3 receptor

Compound	Ki [1] [µM]	pKb (Oryctolagus cuniculus [2])	Ki [3] [µM]	pD2 [4]	Ki [6] [µM]	pD2 (Oryctolagus cuniculus [7])	Ki [8] [µM]	Intrinsic activity [9]	Ki [10] [µM]	pD2 [11]	Intrinsic activity (Cavia porcellus [12])	Intrinsic activity (Cavia porcellus [14])	pD2 [15]	other results
CC1(C)OC[C@@H](C[N+](C)(C)C)OC1(C)C.[I-]	40.7	inactive	66.1	5.09	> 100	inactive	53.7	0.93	46.8	5.12	0.71			pKb (Cavia porcellus [5]): inactive
CC1(C)CO[C@H](C[N+](C)(C)C)CO1.[I-]	77.6	inactive	> 100	4.91	> 100	inactive	> 100	0.68	95.5			0.22	4.85	pKb (Cavia porcellus [13]): inactive
C[C@@H]1CO[C@H](C[N+](C)(C)C)CO1.[I-] (relative stereo)	66.1		93.3		> 100	inactive	93.3	1	11.2		1	0.55		pKb (Oryctolagus cuniculus [16]): inactive
CC(C[N+](C)(C)C)OC(N)=O.[Cl-] (configuration not stated) [BETHANECHOL CHLORIDE]				6.16						5.88			5.01	
C[C@@H]1OC[C@@H](C[N+](C)(C)C)OC1(C)C.[I-] (relative stereo)	10.5		16.6	5.7	38		30.2	0.66	33.9	4.99	0.46			pKb (Cavia porcellus [5]): inactive
C[C@@H]1OC[C@@H](C[N+](C)(C)C)O[C@@H]1C.[I-] (relative stereo)	> 100	inactive	> 100	4.91	> 100	inactive	> 100	0.85	89.1	5.04	0.27			pKb (Cavia porcellus [5]): inactive
C[C@H]1O[C@H](C[N+](C)(C)C)COC1(C)C (relative stereo)	46.8	inactive	83.2	inactive	95.5	inactive	87.1		72.4					pKb (Cavia porcellus [13]): inactive; pKb [17]: inactive; pKb (Cavia porcellus [5]): inactive; pKb (Cavia porcellus [18]): inactive
C[N+](C)(C)CC#CCOC(=O)Nc1cccc(Cl)c1.[Cl-]														pD2 [19]: 6.4
C[C@@H]1COC[C@@H](C[N+](C)(C)C)O1.[I-]			67.6	6.02			87.1		4.9		1	1		Intrinsic activity (Oryctolagus cuniculus [20]): 1; pD2 [19]: 5.08
C[C@H]1CO[C@H](C[N+](C)(C)C)CO1.[I-] (relative stereo)	44.7		63.1		> 100	inactive	> 100	1	17.4		0.95	0.57	5.08	pKb (Oryctolagus cuniculus [16]): inactive
C[C@@H]1O[C@H](C[N+](C)(C)C)CO[C@@H]1C.[I-] (relative stereo)	> 100		97.7	5.27	> 100		> 100	1	20	5.18	0.91	0.5	5	
C[C@@H]1OC[C@@H](C[N+](C)(C)C)O[C@H]1C.[I-] (relative stereo)	11	inactive	15.5	6.95	24.5	inactive	30.9	0.88	13.8	4.93	0.8	0.35	5.08	Selectivity ratio (Cavia porcellus [21]): 105; Selectivity ratio (Cavia porcellus [22]): 74
C[C@H]1COC[C@@H](C[N+](C)(C)C)O1.[I-] (relative stereo)			7.76	7.34			11.5		1.58		1			Intrinsic activity (Oryctolagus cuniculus [20]): 1; pD2 [19]: 5.65
C[C@H]1OC[C@@H](C[N+](C)(C)C)O[C@@H]1C.[I-] (relative stereo)	> 100		> 100	6.7	> 100		> 100	1.18	16.6	5.01	0.89	0.65	4.59	Selectivity ratio (Cavia porcellus [21]): 49; Selectivity ratio (Cavia porcellus [22]): 141
